Assay results: ChEMBL document CHEMBL4808225, “Discovery and Characterization of Selective and Ligand-Efficient DYRK Inhibitors” (J Med Chem, 2021)
Values after ≈ are worked out from the molar mass of the structure shown.

Assays:
[1] = biological target: Homeodomain-interacting protein kinase 2 (Homo sapiens, UniProt Q9H2X6); assay: Binding affinity to wild-type human partial length HIPK2 (M153 to S564 residues) expressed in mammalian expression system measured after 1 hr by competitive binding assay
Homeodomain-interacting protein kinase 2, sequence (Q9H2X6 whole entry, the tested form may be a part): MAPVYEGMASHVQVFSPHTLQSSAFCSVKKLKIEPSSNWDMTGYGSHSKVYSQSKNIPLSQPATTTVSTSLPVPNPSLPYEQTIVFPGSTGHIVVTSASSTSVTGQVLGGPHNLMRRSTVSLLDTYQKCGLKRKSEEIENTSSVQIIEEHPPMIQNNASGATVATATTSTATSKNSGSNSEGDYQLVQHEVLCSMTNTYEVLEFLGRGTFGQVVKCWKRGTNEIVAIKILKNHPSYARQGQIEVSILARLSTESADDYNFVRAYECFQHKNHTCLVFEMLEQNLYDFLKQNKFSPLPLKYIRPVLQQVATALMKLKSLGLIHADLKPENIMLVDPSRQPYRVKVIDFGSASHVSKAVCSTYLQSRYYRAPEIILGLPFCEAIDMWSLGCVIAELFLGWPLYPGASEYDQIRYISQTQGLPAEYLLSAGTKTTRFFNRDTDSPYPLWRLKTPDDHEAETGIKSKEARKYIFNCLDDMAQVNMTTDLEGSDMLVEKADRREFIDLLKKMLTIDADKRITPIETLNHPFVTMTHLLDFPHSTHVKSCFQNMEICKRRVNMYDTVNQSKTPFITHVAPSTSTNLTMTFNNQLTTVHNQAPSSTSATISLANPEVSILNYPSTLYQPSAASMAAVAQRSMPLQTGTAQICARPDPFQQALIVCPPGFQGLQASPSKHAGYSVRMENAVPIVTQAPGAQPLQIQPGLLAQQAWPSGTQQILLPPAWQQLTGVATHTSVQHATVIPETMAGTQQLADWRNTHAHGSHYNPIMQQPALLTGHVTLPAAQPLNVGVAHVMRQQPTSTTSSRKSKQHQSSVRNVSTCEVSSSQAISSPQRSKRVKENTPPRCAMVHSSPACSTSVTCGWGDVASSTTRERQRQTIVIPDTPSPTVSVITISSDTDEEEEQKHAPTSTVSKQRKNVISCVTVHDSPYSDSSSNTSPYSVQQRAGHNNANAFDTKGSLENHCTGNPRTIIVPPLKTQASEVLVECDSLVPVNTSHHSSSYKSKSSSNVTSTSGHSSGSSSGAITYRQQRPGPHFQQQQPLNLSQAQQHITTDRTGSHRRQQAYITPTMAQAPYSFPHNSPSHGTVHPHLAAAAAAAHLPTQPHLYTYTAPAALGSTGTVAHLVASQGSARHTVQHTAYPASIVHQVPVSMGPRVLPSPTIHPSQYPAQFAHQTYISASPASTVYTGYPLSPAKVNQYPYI

[2] = Toxicity in Sprague-Dawley rat assessed as adverse effect at 1 mg/kg, iv; type: organism-based; conditions: in vivo
Summary of the method: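 Fed Sprague–Dawley rats (n = 3) received one 1 mg/kg iv dose; adverse effects were recorded during the pharmacokinetic study.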

[3] = Metabolic stability in rat liver microsomes; type: ADME, Microsome; conditions: read-out: Stabilty
[4] = Ratio of drug concentration in brain to plasma in Sprague-Dawley rat at 1 mg/kg, iv; type: ADME, organism-based
Summary of the method: (§1)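 Single intravenous dose of 1 mg/kg given to fed Sprague–Dawley rats (n = 3); plasma and brain samples collected for pharmacokinetic parameters, with total brain:plasma ratio computed.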

[5] = biological target: T1, Serine/threonine-protein kinase haspin (Homo sapiens, UniProt Q8TF76); assay: Binding affinity to wild-type human partial length HASPIN (I452 to K798 residues) expressed in mammalian expression system measured after 1 hr by competitive binding assay
T1 sequence (Q8TF76 whole entry): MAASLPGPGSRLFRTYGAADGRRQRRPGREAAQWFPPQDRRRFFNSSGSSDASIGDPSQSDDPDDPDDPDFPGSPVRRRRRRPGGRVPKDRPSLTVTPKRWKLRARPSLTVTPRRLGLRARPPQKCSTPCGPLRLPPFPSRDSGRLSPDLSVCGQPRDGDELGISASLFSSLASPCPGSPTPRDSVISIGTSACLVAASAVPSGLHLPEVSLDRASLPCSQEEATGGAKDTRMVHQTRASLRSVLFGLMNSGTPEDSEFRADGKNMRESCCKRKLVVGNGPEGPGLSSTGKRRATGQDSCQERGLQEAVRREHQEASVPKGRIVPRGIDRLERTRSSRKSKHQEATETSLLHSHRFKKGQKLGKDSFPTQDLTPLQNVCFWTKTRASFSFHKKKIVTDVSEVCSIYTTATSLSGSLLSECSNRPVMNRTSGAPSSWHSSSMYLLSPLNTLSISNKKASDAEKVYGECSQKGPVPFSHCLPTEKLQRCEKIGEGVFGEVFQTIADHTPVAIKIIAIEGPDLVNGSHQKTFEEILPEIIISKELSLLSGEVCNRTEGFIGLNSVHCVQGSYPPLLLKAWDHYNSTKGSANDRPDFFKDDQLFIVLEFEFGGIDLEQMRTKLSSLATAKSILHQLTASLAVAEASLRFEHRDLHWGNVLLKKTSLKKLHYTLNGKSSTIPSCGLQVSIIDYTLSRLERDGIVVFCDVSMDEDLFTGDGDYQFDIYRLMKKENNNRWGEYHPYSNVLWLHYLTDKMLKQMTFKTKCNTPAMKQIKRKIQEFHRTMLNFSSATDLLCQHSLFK

[6] = Cmax in Sprague-Dawley rat at 1 mg/kg, iv; type: ADME, organism-based; set-up: route intravenous, dose 1 mg/kg; conditions: in vivo; summary of the method: as §1
[7] = Initial plasma concentration in Sprague-Dawley rat at 1 mg/kg, iv; type: ADME, organism-based; conditions: in vivo; summary of the method: as §1
[8] = biological target: Dual specificity protein kinase CLK4 (Homo sapiens, UniProt Q9HAZ1); assay: Binding affinity to wild-type human partial length CLK4 (R135 to K481 residues) expressed in bacterial expression system measured after 1 hr by competitive binding assay
Dual specificity protein kinase CLK4, sequence (Q9HAZ1 whole entry, the tested form may be a part): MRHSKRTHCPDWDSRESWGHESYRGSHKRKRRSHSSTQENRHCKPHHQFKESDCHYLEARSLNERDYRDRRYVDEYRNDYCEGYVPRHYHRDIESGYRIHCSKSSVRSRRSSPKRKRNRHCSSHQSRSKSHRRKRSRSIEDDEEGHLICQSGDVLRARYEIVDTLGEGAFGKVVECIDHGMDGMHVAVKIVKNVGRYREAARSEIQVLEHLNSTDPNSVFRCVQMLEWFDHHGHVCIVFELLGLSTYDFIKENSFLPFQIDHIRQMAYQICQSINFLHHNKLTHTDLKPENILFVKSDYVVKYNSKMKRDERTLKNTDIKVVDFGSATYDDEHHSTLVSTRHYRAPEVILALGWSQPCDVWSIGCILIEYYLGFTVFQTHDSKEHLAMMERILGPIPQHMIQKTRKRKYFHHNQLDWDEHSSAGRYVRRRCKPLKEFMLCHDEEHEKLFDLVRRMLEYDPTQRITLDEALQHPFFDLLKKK

[9] = biological target: T2, Dual specificity protein kinase CLK1 (Homo sapiens, UniProt P49759); assay: Binding affinity to wild-type human full length CLK1 (M1 to I484 residues) expressed in bacterial expression system measured after 1 hr by competitive binding assay
Target sequence in this assay (P49759 whole entry, the tested form may be a part): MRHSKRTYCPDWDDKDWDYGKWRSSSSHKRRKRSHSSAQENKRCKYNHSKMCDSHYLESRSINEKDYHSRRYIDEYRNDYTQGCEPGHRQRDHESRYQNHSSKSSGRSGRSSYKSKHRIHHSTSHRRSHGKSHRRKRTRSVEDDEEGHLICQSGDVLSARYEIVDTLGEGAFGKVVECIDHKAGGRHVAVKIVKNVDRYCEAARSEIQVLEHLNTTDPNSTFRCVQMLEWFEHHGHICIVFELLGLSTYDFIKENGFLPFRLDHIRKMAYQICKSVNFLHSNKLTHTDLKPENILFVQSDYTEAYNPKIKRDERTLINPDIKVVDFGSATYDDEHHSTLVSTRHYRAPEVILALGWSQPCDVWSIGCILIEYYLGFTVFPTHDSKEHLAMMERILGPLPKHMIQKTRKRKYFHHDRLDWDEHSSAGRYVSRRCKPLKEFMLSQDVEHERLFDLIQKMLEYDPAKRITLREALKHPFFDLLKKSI

[10] = Tmax in Sprague-Dawley rat at 1 mg/kg, iv; type: ADME, organism-based; conditions: in vivo; summary of the method: as §1
[11] = biological target: T3, Dual specificity tyrosine-phosphorylation-regulated kinase 2 (Homo sapiens) (UniProt Q92630); assay: Inhibition of wild-type human full length DYRK2 (M1 to S528 residues) expressed in mammalian expression system assessed as remaining activity at 1 uM by Kinomescan method relative to control
T3 sequence (whole entry): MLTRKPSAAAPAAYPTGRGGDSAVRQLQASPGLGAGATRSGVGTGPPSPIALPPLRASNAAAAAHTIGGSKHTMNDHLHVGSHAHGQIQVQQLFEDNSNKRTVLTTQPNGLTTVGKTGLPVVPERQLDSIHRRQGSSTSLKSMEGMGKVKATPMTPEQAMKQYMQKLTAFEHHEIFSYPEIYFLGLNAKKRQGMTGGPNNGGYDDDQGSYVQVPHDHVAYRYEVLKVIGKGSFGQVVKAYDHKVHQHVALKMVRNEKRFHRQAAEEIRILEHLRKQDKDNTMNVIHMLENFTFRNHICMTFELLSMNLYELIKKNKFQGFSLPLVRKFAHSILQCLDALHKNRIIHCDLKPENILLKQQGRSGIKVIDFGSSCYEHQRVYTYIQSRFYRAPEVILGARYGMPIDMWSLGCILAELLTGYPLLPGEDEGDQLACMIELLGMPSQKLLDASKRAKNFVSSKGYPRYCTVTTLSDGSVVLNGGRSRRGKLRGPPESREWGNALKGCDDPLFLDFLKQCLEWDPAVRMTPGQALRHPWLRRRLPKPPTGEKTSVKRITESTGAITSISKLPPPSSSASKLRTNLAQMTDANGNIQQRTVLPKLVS
Summary of the method: (§2)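 KINOMEscan competition binding panel run with inhibitor at 1 μM; read-out is remaining kinase activity (percent of control).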

[12] = biological target: Dual specificity protein kinase CLK2 (Homo sapiens) (UniProt P49760); assay: Inhibition of wild-type human partial length CLK2 (D144 to R498 residues) expressed in bacterial expression system assessed as remaining activity at 1 uM by Kinomescan method relative to control; summary of the method: as §2
Dual specificity protein kinase CLK2 (Homo sapiens), sequence (P49760 whole entry, looked up, the tested form may be a part): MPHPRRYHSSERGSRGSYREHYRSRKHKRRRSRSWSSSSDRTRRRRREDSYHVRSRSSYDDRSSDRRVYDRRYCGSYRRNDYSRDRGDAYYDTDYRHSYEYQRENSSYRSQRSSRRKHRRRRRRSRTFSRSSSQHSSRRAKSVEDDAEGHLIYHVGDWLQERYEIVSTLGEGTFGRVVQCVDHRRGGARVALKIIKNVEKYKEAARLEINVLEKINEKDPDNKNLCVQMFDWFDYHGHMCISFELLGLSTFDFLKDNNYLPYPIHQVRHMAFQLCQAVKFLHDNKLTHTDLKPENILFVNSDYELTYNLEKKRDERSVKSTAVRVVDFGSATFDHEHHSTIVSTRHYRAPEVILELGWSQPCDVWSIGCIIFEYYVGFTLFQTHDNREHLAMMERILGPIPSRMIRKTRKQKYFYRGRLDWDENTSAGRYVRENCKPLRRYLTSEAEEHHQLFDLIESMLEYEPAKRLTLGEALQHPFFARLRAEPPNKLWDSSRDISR

[13] = Half life in Sprague-Dawley rat at 1 mg/kg, iv; type: ADME, organism-based; conditions: in vivo; summary of the method: as §1
[14] = Thermodynamic solubility of the compound at pH 6.8; type: physicochemical; conditions: buffer, read-out: Therm_solubility
Summary of the method: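 Thermodynamic solubility measured at pH 6.8 in a single experiment, reported in […].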

[15] = AUClast in Sprague-Dawley rat at 1 mg/kg, iv; type: ADME, organism-based; set-up: route intravenous, time 0 - last, dose 1 mg/kg; conditions: in vivo; summary of the method: as §1
[16] = MRT in Sprague-Dawley rat at 1 mg/kg, iv; type: ADME, organism-based; conditions: in vivo; summary of the method: as §1
[17] = biological target: STE20/SPS1-related proline-alanine-rich protein kinase (Homo sapiens, UniProt Q9UEW8); assay: Binding affinity to wild-type human partial length STK39 (P43 to I357 residues) expressed in mammalian expression system measured after 1 hr by competitive binding assay
[18] = Metabolic stability in human liver microsomes; type: ADME, Microsome; conditions: read-out: Stabilty
[19] = biological target: Dual specificity protein kinase CLK3 (Homo sapiens) (UniProt P49761); assay: Inhibition of wild-type human full length CLK3 (M1 to R490 residues) expressed in bacterial expression system assessed as remaining activity at 1 uM by Kinomescan method relative to control; summary of the method: as §2
Dual specificity protein kinase CLK3 (Homo sapiens), sequence (P49761 whole entry, looked up, the tested form may be a part): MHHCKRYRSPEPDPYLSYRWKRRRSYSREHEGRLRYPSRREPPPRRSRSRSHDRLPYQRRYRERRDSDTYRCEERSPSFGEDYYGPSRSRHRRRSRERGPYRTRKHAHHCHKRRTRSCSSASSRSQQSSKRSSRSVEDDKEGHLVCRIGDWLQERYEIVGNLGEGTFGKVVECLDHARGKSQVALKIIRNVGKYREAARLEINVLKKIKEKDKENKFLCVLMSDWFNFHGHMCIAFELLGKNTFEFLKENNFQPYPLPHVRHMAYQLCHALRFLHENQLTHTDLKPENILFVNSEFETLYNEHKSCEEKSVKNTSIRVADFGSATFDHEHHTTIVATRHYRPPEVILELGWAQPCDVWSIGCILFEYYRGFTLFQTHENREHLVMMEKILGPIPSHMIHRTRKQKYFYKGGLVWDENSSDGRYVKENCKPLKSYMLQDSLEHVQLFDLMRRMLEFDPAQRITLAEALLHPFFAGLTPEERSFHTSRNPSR

[20] = biological target: T2, Dual specificity protein kinase CLK1; assay: Inhibition of wild-type human full length CLK1 (M1 to I484 residues) expressed in bacterial expression system assessed as remaining activity at 1 uM by Kinomescan method relative to control; summary of the method: as §2
Target sequence in this assay (P49759 whole entry, looked up, the tested form may be a part): as the sequence (P49759 whole entry, the tested form may be a part) above

- Kd [1]: 1200 nM
- microsomal CLint [3]: 231 µL/min/mg
- BPR [4]: > 0.35
- Kd [5]: 15 nM
- Cmax [6]: 1082.8 ng/mL
- C0 [7]: 1331.5 ng/mL
- Kd [8]: 61 nM
- Kd [9]: 70 nM
- Tmax [10]: 1.8 min
- Activity [11]: 19%
- Activity [12]: 9.4%
- t1/2 [13]: 12 min
- solubility thermodynamic [14]: 100 µg/mL (≈ 416 µM)
- AUClast [15]: 275.3 ng·h/mL
- MRT [16]: 12 min
- Kd [17]: 10000 nM
- microsomal CLint [18]: 242 µL/min/mg
- Activity [19]: 54%
- Activity [20]: 7.1%
Compound: CN(C)c1nccc(-c2cnn3ncccc23)n1
- Activity [2]: Non-Toxic
